Converted amounts (≈) assume the structure as drawn. The source made the active and inactive calls. The calls are words filed in the database; no cut-off is given here.
Key:
[1] = molecular target: T1, Baculoviral IAP repeat-containing protein 2 (Homo sapiens, UniProt Q13490); assay: Binding affinity to cIAP1 in human MDA-MB-231 cells assessed as induction of protein degradation after 1 hr by ELISA; assay type: cell-based
MDA-MB-231 = assay: Antiproliferative activity against human MDA-MB-231 cells assessed as growth inhibition after 48 hrs by Alamar Blue assay; assay type: functional; details: MDA-MB-231, 48 h
[2] = Aqueous equilibrium solubility of compound in phosphate buffer at pH 7.4 after 24 hrs by HPLC-UV analysis; assay type: physicochemical
[3] = Fraction unbound in human plasma at 10 uM by equilibrium dialysis method; assay type: ADME, cell-free
[4] = molecular target: T1, Baculoviral IAP repeat-containing protein 2; assay: Displacement of AbuRPFK-5FAM from GST-tagged cIAP1 BIR3 domain (L250 to G350) (unknown origin) after 20 mins by fluorescence polarization assay
Method in brief: (§1)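 Competitive fluorescence polarization binding assay. Measures displacement of a 5-carboxyfluorescein-tagged synthetic peptide from the AVPI groove of the isolated BIR domain.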

[5] = molecular target: E3 ubiquitin-protein ligase XIAP (Homo sapiens, UniProt P98170); assay: Displacement of AbuRPFK-5FAM from GST-tagged XIAP BIR3 domain (N252 to E350) (unknown origin) after 20 mins by fluorescence polarization assay; method in brief: as §1
[6] = Apparent permeability from apical to basolateral side in human Caco2 cells; assay type: ADME, cell-based; details: Caco-2
[7] = Elimination half life in Han Wistar rat at 0.2 mg/kg, iv by LC-MS/MS analysis; assay type: ADME, organism-based; set-up: dose 0.2 mg/kg, route intravenous; details: in vivo, read-out: beta t1/2 (converted)
Method in brief: (§2)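 Rat PK after a single intravenous bolus. Parameters derived from plasma levels: total plasma clearance, steady-state volume of distribution, half-life and AUC.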

[8] = Total plasma clearance in Han Wistar rat at 0.2 mg/kg, iv by LC-MS/MS analysis; assay type: ADME, organism-based; set-up: dose 0.2 mg/kg, route intravenous; method in brief: as §2
[9] = Volume of distribution at steady state in Han Wistar rat at 0.2 mg/kg, iv by LC-MS/MS analysis; assay type: ADME, organism-based; set-up: dose 0.2 mg/kg, route intravenous; details: in vivo, read-out: Vdss; method in brief: as §2
[10] = AUC in Han Wistar rat at 0.2 mg/kg, iv by LC-MS/MS analysis; assay type: ADME, organism-based; set-up: dose 0.2 mg/kg, route intravenous; details: plasma; method in brief: as §2
[11] = AUC in Han Wistar rat at 0.5 mg/kg, iv by LC-MS/MS analysis; assay type: ADME, organism-based; set-up: dose 0.5 mg/kg, route intravenous; details: plasma; method in brief: as §2
[12] = Total plasma clearance in Han Wistar rat at 0.5 mg/kg, iv by LC-MS/MS analysis; assay type: ADME, organism-based; set-up: dose 0.5 mg/kg, route intravenous; method in brief: as §2
[13] = Volume of distribution at steady state in Han Wistar rat at 0.5 mg/kg, iv by LC-MS/MS analysis; assay type: ADME, organism-based; set-up: dose 0.5 mg/kg, route intravenous; details: in vivo, read-out: Vdss; method in brief: as §2
[14] = Elimination half life in Han Wistar rat at 0.5 mg/kg, iv by LC-MS/MS analysis; assay type: ADME, organism-based; set-up: dose 0.5 mg/kg, route intravenous; details: in vivo, read-out: beta t1/2 (converted); method in brief: as §2

Sequence of E3 ubiquitin-protein ligase XIAP (P98170 whole entry, the tested form may be a part): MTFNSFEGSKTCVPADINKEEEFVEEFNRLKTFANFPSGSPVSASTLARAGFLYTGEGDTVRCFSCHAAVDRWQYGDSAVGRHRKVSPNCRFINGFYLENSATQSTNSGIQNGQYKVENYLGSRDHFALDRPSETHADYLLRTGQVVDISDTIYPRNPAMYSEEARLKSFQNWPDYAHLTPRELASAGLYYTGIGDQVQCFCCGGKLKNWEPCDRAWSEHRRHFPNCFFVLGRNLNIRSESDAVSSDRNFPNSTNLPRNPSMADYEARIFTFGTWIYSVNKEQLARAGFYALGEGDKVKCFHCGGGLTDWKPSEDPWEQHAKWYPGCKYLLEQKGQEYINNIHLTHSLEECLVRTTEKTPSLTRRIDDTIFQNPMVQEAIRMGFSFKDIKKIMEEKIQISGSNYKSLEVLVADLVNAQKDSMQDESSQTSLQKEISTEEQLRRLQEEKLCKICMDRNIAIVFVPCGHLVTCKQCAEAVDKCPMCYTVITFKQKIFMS
T1 sequence (Q13490 whole entry): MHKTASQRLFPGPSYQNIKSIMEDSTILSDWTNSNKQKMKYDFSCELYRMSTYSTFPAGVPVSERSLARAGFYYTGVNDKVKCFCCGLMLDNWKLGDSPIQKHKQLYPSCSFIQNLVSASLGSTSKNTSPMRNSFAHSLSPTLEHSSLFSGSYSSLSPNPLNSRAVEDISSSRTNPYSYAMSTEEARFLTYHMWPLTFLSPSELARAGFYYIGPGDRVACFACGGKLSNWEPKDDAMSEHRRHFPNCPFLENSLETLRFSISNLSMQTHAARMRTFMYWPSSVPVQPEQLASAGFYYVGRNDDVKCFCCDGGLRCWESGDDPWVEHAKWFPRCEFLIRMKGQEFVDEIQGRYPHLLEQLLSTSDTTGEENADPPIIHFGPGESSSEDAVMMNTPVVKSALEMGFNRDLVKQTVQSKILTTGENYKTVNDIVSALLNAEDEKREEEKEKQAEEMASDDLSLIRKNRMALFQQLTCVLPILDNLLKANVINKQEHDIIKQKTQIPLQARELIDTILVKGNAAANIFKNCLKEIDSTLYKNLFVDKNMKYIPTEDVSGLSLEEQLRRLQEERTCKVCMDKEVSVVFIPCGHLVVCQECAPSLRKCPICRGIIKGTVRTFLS

EC50 [1] [nM]	GI50 (MDA-MB-231) [nM]	SMILES	further results
> 370	> 370	CN[C@@H](C)C(=O)N[C@@H](CCCCN)C(=O)N1CCC[C@H]1C(=O)N[C@H]1c2ccccc2C[C@H]1OCC#CC#CCO[C@@H]1Cc2ccccc2[C@@H]1NC(=O)[C@@H]1CCCN1C(=O)[C@H](CCCCN)NC(=O)[C@H](C)NC	–
> 370	> 370	CN[C@@H](C)C(=O)N[C@H](C(=O)N1CCC[C@H]1C(=O)N[C@H]1c2ccccc2C[C@H]1OCC#CC#CCO[C@@H]1Cc2ccccc2[C@@H]1NC(=O)[C@@H]1CCCN1C(=O)[C@@H](NC(=O)[C@H](C)NC)C1CCN(CCO)CC1)C1CCN(CCO)CC1	–
0.3	0.1	CN[C@@H](C)C(=O)N[C@H](C(=O)N1CC=C[C@H]1C(=O)N[C@H]1c2ccccc2C[C@H]1OCC#CC#CCO[C@@H]1Cc2ccccc2[C@@H]1NC(=O)[C@@H]1C=CCN1C(=O)[C@@H](NC(=O)[C@H](C)NC)C1CCCCC1)C1CCCCC1	solubility thermodynamic at 24 h [2]: 77 µM (≈ 77.9 µg/mL); fraction unbound at 10 µM [3]: 0.029
4	97	CN[C@@H](C)C(=O)N[C@H](C(=O)N1CCC[C@H]1C(=O)N[C@@H]1c2ccccc2CC[C@@H]1OCC#CC#CCO[C@H]1CCc2ccccc2[C@H]1NC(=O)[C@@H]1CCCN1C(=O)[C@@H](NC(=O)[C@H](C)NC)C(C)(C)C)C(C)(C)C	–
0.2	0.1	CN[C@@H](C)C(=O)N[C@H](C(=O)N1CSC[C@H]1C(=O)N[C@H]1c2ccccc2C[C@H]1OCC#CC#CCO[C@@H]1Cc2ccccc2[C@@H]1NC(=O)[C@@H]1CSCN1C(=O)[C@@H](NC(=O)[C@H](C)NC)C1CCCCC1)C1CCCCC1	solubility thermodynamic at 24 h [2]: < 1 µM; fraction unbound at 10 µM [3]: 0.011
0.6	< 0.1	CN[C@@H](C)C(=O)N[C@H](C(=O)N1CSC2(CC2)[C@H]1C(=O)N[C@H]1c2ccccc2C[C@H]1OCC#CC#CCO[C@@H]1Cc2ccccc2[C@@H]1NC(=O)[C@H]1N(C(=O)[C@@H](NC(=O)[C@H](C)NC)C2CCCCC2)CSC12CC2)C1CCCCC1	solubility thermodynamic at 24 h [2]: < 1 µM; fraction unbound at 10 µM [3]: < 0.01
10	45	C#CCO[C@H]1CCc2ccccc2[C@@H]1NC(=O)[C@@H]1CCCN1C(=O)[C@@H](NC(=O)[C@H](C)NC)C(C)(C)C	IC50 [4]: 14 nM; IC50 [5]: 95 nM
> 370	> 370	CN[C@@H](C)C(=O)N[C@H](C(=O)N1CCC[C@H]1C(=O)N[C@H]1c2ccccc2C[C@H]1OCC#CC#CCO[C@@H]1Cc2ccccc2[C@@H]1NC(=O)[C@@H]1CCCN1C(=O)[C@@H](NC(=O)[C@H](C)NC)C1CCNCC1)C1CCNCC1	–
2	61	CN[C@@H](C)C(=O)N[C@H](C(=O)N1CCC[C@H]1C(=O)N[C@@H]1c2ccccc2CC[C@H]1OCC#CC#CCO[C@@H]1CCc2ccccc2[C@H]1NC(=O)[C@@H]1CCCN1C(=O)[C@@H](NC(=O)[C@H](C)NC)C(C)(C)C)C(C)(C)C	–
0.5	0.1	CN[C@@H](C)C(=O)N[C@H](C(=O)N1CSC[C@H]1C(=O)N[C@H]1c2ccccc2C[C@H]1OCC#CC#CCO[C@@H]1Cc2ccccc2[C@@H]1NC(=O)[C@@H]1CSCN1C(=O)[C@@H](NC(=O)[C@H](C)NC)C(C)(C)C)C(C)(C)C	solubility thermodynamic at 24 h [2]: 268 µM (≈ 268 µg/mL); fraction unbound at 10 µM [3]: 0.107
0.2	< 0.1	CN[C@@H](C)C(=O)N[C@H](C(=O)N1CCC[C@H]1C(=O)N[C@H]1c2ccccc2C[C@@H]1OCC#CC#CCO[C@H]1Cc2ccccc2[C@@H]1NC(=O)[C@@H]1CCCN1C(=O)[C@@H](NC(=O)[C@H](C)NC)C1CCCCC1)C1CCCCC1	–
3	0.2	CN[C@@H](C)C(=O)N[C@H](C(=O)N1CCC[C@H]1C(=O)N[C@H]1c2ccccc2C[C@H]1NC(=O)CCCCCCCCC(=O)N[C@@H]1Cc2ccccc2[C@@H]1NC(=O)[C@@H]1CCCN1C(=O)[C@@H](NC(=O)[C@H](C)NC)C1CCCCC1)C1CCCCC1	inhibition [4]: Active
0.2	0.1	CN[C@@H](C)C(=O)N[C@H](C(=O)N1CCC[C@H]1C(=O)N[C@@H]1CCN(CC#CC#CCN2CC[C@@H](NC(=O)[C@@H]3CCCN3C(=O)[C@@H](NC(=O)[C@H](C)NC)C3CCCCC3)c3ccccc32)c2ccccc21)C1CCCCC1	half-life [7]: 36 min; clearance [8]: 68 mL/min/kg; Vd [9]: 1.2 L/kg; AUC [10]: 40 ng·h/mL
> 370	2190	C#CCO[C@@H]1CCc2ccccc2[C@H]1NC(=O)[C@@H]1CCCN1C(=O)[C@@H](NC(=O)[C@H](C)NC)C(C)(C)C	IC50 [4]: 290 nM; IC50 [5]: 1310 nM
0.2	0.1	CN[C@@H](C)C(=O)N[C@H](C(=O)N1CCC[C@H]1C(=O)N[C@H]1c2ccccc2CC[C@H]1OCC#CC#CCO[C@@H]1CCc2ccccc2[C@@H]1NC(=O)[C@@H]1CCCN1C(=O)[C@@H](NC(=O)[C@H](C)NC)C(C)(C)C)C(C)(C)C	half-life [7]: 30 min; clearance [8]: 111 mL/min/kg; solubility thermodynamic at 24 h [2]: > 1000 µM; Vd [9]: 1.9 L/kg; AUC [10]: 30 ng·h/mL
0.6	0.3	CN[C@@H](C)C(=O)N[C@H](C(=O)N1CCC[C@H]1C(=O)N[C@H]1c2ccccc2CC[C@@H]1OCC#CC#CCO[C@H]1CCc2ccccc2[C@@H]1NC(=O)[C@@H]1CCCN1C(=O)[C@@H](NC(=O)[C@H](C)NC)C(C)(C)C)C(C)(C)C	–
> 370	76	CN[C@@H](C)C(=O)N[C@H](C(=O)N1CCC[C@H]1C(=O)N[C@H]1c2ccccc2C[C@H]1OCC#CC#CCO[C@@H]1Cc2ccccc2[C@@H]1NC(=O)[C@@H]1CCCN1C(=O)[C@@H](NC(=O)[C@H](C)NC)C1CCN(C(C)=O)CC1)C1CCN(C(C)=O)CC1	–
2	0.4	CN[C@@H](C)C(=O)N[C@H](C(=O)N1CCC[C@H]1C(=O)N[C@H]1c2ccccc2C[C@H]1OCC#CC#CCO[C@@H]1Cc2ccccc2[C@@H]1NC(=O)[C@@H]1CCCN1C(=O)[C@@H](NC(=O)[C@H](C)NC)C(C)C)C(C)C	half-life [7]: 96 min; clearance [8]: 44 mL/min/kg; Vd [9]: 2.3 L/kg; AUC [10]: 76 ng·h/mL
15	0.6	CN[C@@H](C)C(=O)N[C@H](C(=O)N1CCC[C@H]1C(=O)N[C@H]1c2ccccc2C[C@H]1NC(=O)c1ccc(-c2ccc(C(=O)N[C@@H]3Cc4ccccc4[C@@H]3NC(=O)[C@@H]3CCCN3C(=O)[C@@H](NC(=O)[C@H](C)NC)C3CCCCC3)cc2)cc1)C1CCCCC1	inhibition [4]: Active
5	13	CN[C@@H](C)C(=O)N[C@H](C(=O)N1CCC[C@H]1C(=O)NC1(C(=O)NCC#CC#CCNC(=O)C2(NC(=O)[C@@H]3CCCN3C(=O)[C@@H](NC(=O)[C@H](C)NC)C3CCCCC3)Cc3ccccc3C2)Cc2ccccc2C1)C1CCCCC1	–
0.1	0.1	CN[C@@H](C)C(=O)N[C@H](C(=O)N1[C@H](C(=O)N[C@H]2c3ccccc3C[C@H]2OCC#CC#CCO[C@@H]2Cc3ccccc3[C@@H]2NC(=O)[C@@H]2C[C@@H]3C[C@@H]3N2C(=O)[C@@H](NC(=O)[C@H](C)NC)C2CCCCC2)C[C@@H]2C[C@@H]21)C1CCCCC1	solubility thermodynamic at 24 h [2]: 48 µM (≈ 49.9 µg/mL); fraction unbound at 10 µM [3]: < 0.01
124	6	CN[C@@H](C)C(=O)N[C@H](C(=O)N1CCC[C@H]1C(=O)N[C@H]1c2ccccc2C[C@H]1NC(=O)c1ccc(C(=O)N[C@@H]2Cc3ccccc3[C@@H]2NC(=O)[C@@H]2CCCN2C(=O)[C@@H](NC(=O)[C@H](C)NC)C2CCCCC2)cc1)C1CCCCC1	inhibition [4]: Active; AUC [11]: 230 ng·h/mL; clearance [12]: 37 mL/min/kg; Vd [13]: 1.4 L/kg; half-life [14]: 396 min
4	16	C#CCO[C@@H]1CCc2ccccc2[C@@H]1NC(=O)[C@@H]1CCCN1C(=O)[C@@H](NC(=O)[C@H](C)NC)C(C)(C)C	IC50 [4]: 10 nM; IC50 [5]: 19 nM
126	192	C#CCO[C@H]1CCc2ccccc2[C@H]1NC(=O)[C@@H]1CCCN1C(=O)[C@@H](NC(=O)[C@H](C)NC)C(C)(C)C	IC50 [4]: 40 nM; IC50 [5]: 600 nM

SMILES	EC50 [1] [nM]	GI50 (MDA-MB-231) [nM]	further results
CN[C@@H](C)C(=O)N[C@H](C(=O)N1CCC[C@H]1C(=O)N[C@H]1c2ccccc2C[C@H]1OCC#CC#CCO[C@@H]1Cc2ccccc2[C@@H]1NC(=O)[C@@H]1CCCN1C(=O)[C@@H](NC(=O)[C@H](C)NC)C(C)(C)C)C(C)(C)C	0.4	< 2.4	solubility thermodynamic at 24 h [2]: > 1000 µM; Papp A→B [6]: < 0.1 ×10⁻⁶ cm/s
